Laboratory results from ChEMBL document CHEMBL5316332 (J Med Chem, 2023).
The source made the active and inactive calls. No cut-off for these calls is given here.

Tests used:
[1] = molecular target: T1, Activin receptor type-1 (Homo sapiens) (UniProt Q04771); assay: Inhibition of ACVR1 (unknown origin) by LanthaScreen TR-FRET assay
T1 sequence (whole entry): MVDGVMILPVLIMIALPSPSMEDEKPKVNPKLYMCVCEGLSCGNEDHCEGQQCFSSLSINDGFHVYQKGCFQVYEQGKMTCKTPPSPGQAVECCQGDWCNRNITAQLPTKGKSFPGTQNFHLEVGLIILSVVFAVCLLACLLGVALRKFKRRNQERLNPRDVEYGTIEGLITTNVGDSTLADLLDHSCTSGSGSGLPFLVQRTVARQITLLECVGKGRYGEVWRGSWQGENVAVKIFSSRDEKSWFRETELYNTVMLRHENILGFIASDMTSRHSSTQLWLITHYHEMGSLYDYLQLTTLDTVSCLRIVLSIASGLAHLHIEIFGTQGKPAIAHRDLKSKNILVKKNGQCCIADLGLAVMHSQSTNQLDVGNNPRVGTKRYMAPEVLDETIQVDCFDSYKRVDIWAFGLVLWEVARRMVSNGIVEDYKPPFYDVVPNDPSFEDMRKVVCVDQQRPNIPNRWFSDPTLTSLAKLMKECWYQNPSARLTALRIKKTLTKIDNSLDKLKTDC
Summary of the method: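 Outsourced SelectScreen profiling using a LanthaScreen TR-FRET binding format, in which a tight-binding tracer is displaced from the kinase.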

[2] = molecular target: T2, Bone morphogenetic protein receptor type-2 (Homo sapiens) (UniProt Q13873); assay: Inhibition of human BMPR2 at 1 uM by DiscoveRx Kinomescan method
T2 sequence (whole entry): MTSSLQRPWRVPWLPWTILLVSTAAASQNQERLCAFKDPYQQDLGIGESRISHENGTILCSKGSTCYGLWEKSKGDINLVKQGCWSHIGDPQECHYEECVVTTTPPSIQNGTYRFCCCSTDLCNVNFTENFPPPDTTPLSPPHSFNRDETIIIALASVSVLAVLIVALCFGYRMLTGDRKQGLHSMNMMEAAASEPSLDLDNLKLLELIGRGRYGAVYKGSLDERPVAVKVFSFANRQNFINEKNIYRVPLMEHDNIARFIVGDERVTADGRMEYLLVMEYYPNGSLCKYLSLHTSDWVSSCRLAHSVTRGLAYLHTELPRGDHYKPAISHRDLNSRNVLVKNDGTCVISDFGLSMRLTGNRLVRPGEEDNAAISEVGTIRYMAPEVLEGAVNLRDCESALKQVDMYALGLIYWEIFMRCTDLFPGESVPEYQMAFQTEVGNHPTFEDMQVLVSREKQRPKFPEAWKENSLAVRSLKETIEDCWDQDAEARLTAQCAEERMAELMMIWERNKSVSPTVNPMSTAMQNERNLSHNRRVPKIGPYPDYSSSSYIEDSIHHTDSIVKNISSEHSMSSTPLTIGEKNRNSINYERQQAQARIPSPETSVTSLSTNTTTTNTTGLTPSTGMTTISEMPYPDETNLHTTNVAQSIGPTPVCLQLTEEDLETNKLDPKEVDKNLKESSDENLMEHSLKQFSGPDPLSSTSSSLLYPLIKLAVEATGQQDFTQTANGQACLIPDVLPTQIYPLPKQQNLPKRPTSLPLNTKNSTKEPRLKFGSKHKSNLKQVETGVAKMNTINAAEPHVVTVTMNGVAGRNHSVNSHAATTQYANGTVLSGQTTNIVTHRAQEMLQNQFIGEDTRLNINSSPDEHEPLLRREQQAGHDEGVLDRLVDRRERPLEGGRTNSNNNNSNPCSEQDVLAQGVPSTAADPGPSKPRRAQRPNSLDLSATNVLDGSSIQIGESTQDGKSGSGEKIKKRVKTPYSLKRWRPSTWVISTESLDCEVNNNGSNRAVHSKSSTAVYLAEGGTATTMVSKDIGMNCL
Summary of the method: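 Outsourced KINOMEscan panel of 403 kinases, with compound at 1 μM.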

SMILES	inhibition [1]	inhibition [2]
COc1cnc(Nc2cccc(S(N)(=O)=O)c2)nc1N1CCN(c2ccccc2)C(=O)C1	inactive	–
CNC(=O)[C@@H]1CC[C@@H](n2c(-c3ccc4cnccc4c3)nc3ccc(C(=O)NCc4cccc(C(N)=O)c4)cc32)C1	–	Active
